In the library only some 1.3% were active in any assay of this set; here they are far more common.
INS-1E GSIS act: GLuc luminescence reporter in INS-1E cells, primary screen for activators of glucose-dependent secretion of insulin | INS-1E GLuc reporter insulin secretion, 2-3 h | activation, % at 16.6 µM | hit rate 0.61% among 370,000 | AID 743287;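 active = lowest replicate activation of at least 40%, so every replicate reaches that level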;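 also: 0% = median of neutral control wells and 100% = median of IBMX positive control wells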
RAD52 anneal inh: RAD52 (human) annealing inhibition; recombinant RAD52 DNA annealing, FRET fluorescence; AID 651710; P43351; hit rate 0.46% among 360,000; inhibition, % at 18.7 µM;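 active = every replicate showing at least 50% inhibition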
MLL AF4-AF9 inh: inhibitors of human MLL-AF4/AF9 interaction; AlphaScreen, biotin-AF4 peptide binding to FLAG-AF9; inhibition, % at 10 µM; hit rate 0.47% among 350,000; AID 651704;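 active = every replicate reaching a set inhibition limit, whatever the replicate mean, cut at about 25% in these data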;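 also: 0% = plate neutral control median and 100% = total signal loss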
S100A4 MyoIIA: inhibitors of human S100A4 binding to myosin IIA peptide; AID 652163; hit rate 0.14% among 360,000; S100A4/TAMRA-MyoIIA peptide fluorescence polarization; inhibition, % at 10.7 µM;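 active = mean inhibition of at least 70% across replicates, with every replicate also reaching that level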
Target sequence (P26447 whole entry, looked up): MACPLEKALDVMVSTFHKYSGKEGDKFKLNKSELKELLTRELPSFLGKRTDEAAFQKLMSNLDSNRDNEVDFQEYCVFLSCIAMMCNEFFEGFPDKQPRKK
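Material: human S100A4 monomer with TAMRA-labelled myosin IIA peptide; buffer or medium: HEPES pH 7.2 with CaCl2, KCl, NaCl, DTT, Triton; compound dosing: one concentration per compound; schedule: 5 min incubation before reading; benchmarks: neutral control DMSO, positive control TFP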
RAD54 branch: RAD54 (human) branch migration inhibition; Q92698; RAD54 Holliday junction branch migration, FAM/BHQ fluorescence; inhibition, % at 10.4 µM; hit rate 0.14% among 360,000; AID 602329;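 active = mean normalized replicate activity at least 40 and at least half of replicates scoring 40 or more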;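 also: 0% = median of neutral control wells and 100% = median of positive control wells; inhibitors cause a drop in the FAM fluorescence signal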
Active calls of the source: *; · = not tested or not shown; ! = not confirmed by another sample.

SMILES	INS-1E GSIS act	RAD52 anneal inh	MLL AF4-AF9 inh	S100A4 MyoIIA	RAD54 branch
CCCC(=O)Nc1ccc2c(c1)C(=O)N(C)[C@H]1CC[C@H](CC(=O)NCC3CC3)O[C@@H]1CO2	9	15	-3	-1	-3
COc1cc(OC)cc(C2=Cc3ccc(OC)cc3C(CC(C)=O)N2c2ccc(C#CC3(N)CCCCC3)cc2)c1 (centres undefined)	2	-11	10	-5	·
CNc1nc(Nc2ccccc2)nc(OCC(F)(F)F)n1	76*	-6	-4	-2	9
Cc1ccc(S(=O)(=O)Nc2nc(C)cc(NCCN)n2)cc1	8	-31	5	-4	15
CCc1nc(N)nc(N)c1-c1ccc(Cl)c([N+](=O)[O-])c1	21	-2	0	11	·
Cc1ccc(CN2CCN(CC(=O)N3CCC(C(N)=O)CC3)C2=O)cc1	·	3	41*	0	-24
C[C@H]1CCCCO[C@@H](CN(C)C(=O)Nc2ccc(C(F)(F)F)cc2)[C@@H](C)CN([C@@H](C)CO)C(=O)c2cc(NC(=O)C3CCCCC3)ccc2O1	4	-22	-1	-8	-3
CCCc1nc(N)sc1C(=O)OCC	112*	·	·	·	4
COc1ccc2c3c(n(C)c2c1)[C@@H](CO)N(C(=O)Cc1ccccc1)CC31CCN(C(C)=O)CC1	-22	·	0	·	·
CCOc1ccc(CCNC(=O)COC(=O)c2nc3nc(C)cc(C)n3n2)cc1OCC	45*	·	·	·	-6
C[C@H]1CN([C@@H](C)CO)C(=O)c2cc(NS(=O)(=O)c3cn(C)cn3)ccc2O[C@@H]1CN(C)CC1CCCCC1	5	-5	-1	-10	1
CCN=C1S/C(=C/c2ccc(-c3ccc(Cl)cc3C(=O)O)o2)C(=O)N1CC	88*	-310	0	14	·
O=c1c2ccccc2nc(-c2ccco2)n1Cc1ccccc1	64*	·	·	·	3
COc1ccc2c3c([nH]c2c1)[C@@H](CO)N(C(C)=O)CC31CN(Cc2ccccc2Cl)C1	-2	12	29*	-9	·
CCN(CC)C(=O)C1(P(=O)(c2ccccc2)c2ccccc2)CCC1	90*	-4	·	1	0
C[C@@H]1CCCCO[C@H](CN(C)Cc2ccc3c(c2)OCO3)[C@@H](C)CN([C@@H](C)CO)C(=O)c2cc(NC(=O)Nc3ccc(C(F)(F)F)cc3)ccc2O1	·	61*	11	4	3
C[C@@H]1CN([C@@H](C)CO)C(=O)Cc2cc(NC(=O)C3CCCCC3)ccc2O[C@@H]1CN(C)Cc1ccc2c(c1)OCO2	-2	7	-2	1	13
O=[N+]([O-])c1ccc(N2CCN(C(=S)NCc3ccc(Cl)cc3)CC2)cc1	·	-19	34*	-1	·
CN1CCN(C2Cc3ccccc3Sc3cc(C(F)(F)F)ccc32)CC1 (centres undefined)	402*	36	26*	-2	·
COc1ccccc1NS(=O)(=O)c1ccc(N/N=C/c2c(C)nn(-c3ccccc3)c2N2CCCC2)c([N+](=O)[O-])c1	-27	·	·	·	·
CN(C)CC#Cc1ccc([C@H]2[C@H]3CN(C(=O)CN(C)C)CCCCN3[C@H]2CO)cc1	12	57*	0	45	-18
CCOc1ccccc1CNC(c1ccccc1)c1ccccc1	88*	11	-6	-1	-4
Cc1ccc(S(=O)(=O)N2[C@@H]3CNC[C@H]2C3c2ccc(-c3cccc(C#N)c3)cc2)cc1 (some centres undefined)	-20	53*!	-1	16	·
COc1ccc2c3c(n(C)c2c1)[C@H](CO)N(C(=O)C1CC1)CC31CCN(CC2CCCC2)CC1	14	-7	0	-6	·
COc1ccc(-c2nc(C#N)c(NCC3CCCO3)o2)cc1 (centres undefined)	·	·	·	·	-9
CCCCCCCCN1C(=O)[C@@H](CC(=O)N2CCN(C(=O)C3CC3)CC2)C[C@@]2(C(=O)OC)C1=C[C@H](C1CCCC1)O[C@@H]2C	72*	-17	1	-14	·
COc1ccc2c3c(n(C)c2c1)[C@H](CO)NCC31CN(Cc2ccc(-c3ccccn3)cc2)C1	21	89*	47*	-5	·
Cc1ccc(CNC(=O)CN2CCN(Cc3ccc(C)cc3)C2=O)cc1	·	·	·	·	-6
CO[C@@H]1CN(C)C(=O)c2cc(NS(=O)(=O)c3cn(C)cn3)ccc2OC[C@H](C)NC[C@H]1C	14	0	-3	-5	·
